Results on six compounds are retold here after ChEMBL document CHEMBL3244243, “Mitomycin antibiotics. Synthesis and activity of 1,2-disubstituted mitosenes” (J Med Chem, 1977).

Activity calls are given as the source filed them. No cut-off for these calls is given here. Where only a bound is given, the exact number is not on record here.

The nature of data set [1]: Induction of lambda-bacteriophage expression in Escherichia coli assessed as induction of plaques at 0.003 ug/ml relative to control. In kind it is functional, Enterobacteria phage lambda.
For data set [2], the system named is Staphylococcus aureus. In words: Antibacterial activity against Staphylococcus aureus Smith P assessed as zone of inhibition by disk-plate assay. The class given is functional.
Data set [3] relates to Escherichia coli. Description: Antibacterial activity against Escherichia coli K-12 assessed as zone of inhibition by disk-plate assay. In kind it is functional.
The subject of data set [4] is Mycolicibacterium smegmatis. Description: Antibacterial activity against Mycobacterium smegmatis 607 assessed as zone of inhibition by disk-plate assay. The class given is functional.
Data set [5] has as its system P388. Description: Antitumor activity against mouse P388 cells allografted CDF mouse assessed as increase in maximum survival time at 3.2 mg/kg treated on days 1 and 5 following tumor implantation relative to saline treated control. The class given is functional. The method, boiled down: (§1)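 Male CDF mice implanted intraperitoneally with 10⁶ P388 ascites leukemia cells; compound given on days 1 and 5 after tumor inoculum. Increase in maximum survival time calculated against saline-treated controls. Six mice per treated group, ten mice in the control group.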

The subject of a further data set is Enterococcus faecalis. In words: Antibacterial activity against Streptococcus faecalis P1377 assessed as zone of inhibition by disk-plate assay. The class given is functional.
For data set [6], the system named is Enterobacteria phage lambda. In words: (§2) Induction of lambda-bacteriophage expression in Escherichia coli assessed as induction of plaques at 0.8 ug/ml relative to control. The class given is functional.
The test system of data set [7] is Escherichia coli. In words: Antibacterial activity against Escherichia coli B A9885 assessed as zone of inhibition by disk-plate assay. In kind it is functional.
The test system of data set [8] is Enterobacteria phage lambda. Description: (§3) Induction of lambda-bacteriophage expression in Escherichia coli assessed as induction of plaques at 0.05 ug/ml relative to control. The class given is functional.
Data set [9] deals with Escherichia coli. Description: Toxicity in lambda-bacteriophage infected Escherichia coli at 0.8 ug/ml. The class given is organism-based. The settings on record: in vivo.
A further data set relates to Klebsiella pneumoniae. Description: Antibacterial activity against Klebsiella pneumoniae assessed as zone of inhibition by disk-plate assay. In kind it is functional.
In data set [10] the test system is Escherichia coli. In words: Toxicity in lambda-bacteriophage infected Escherichia coli at 0.2 ug/ml. In kind it is organism-based. The settings on record: in vivo.
Data set [11] can be described thus: Induction of lambda-bacteriophage expression in Escherichia coli assessed as induction of plaques at 0.0125 ug/ml relative to control. In kind it is functional, Enterobacteria phage lambda.
The subject of the next data set is Bacillus subtilis. Description: Antibacterial activity against Bacillus subtilis assessed as zone of inhibition by disk-plate assay. The class given is functional.
Data set [12] relates to Enterobacteria phage lambda. Description: (§4) Induction of lambda-bacteriophage expression in Escherichia coli assessed as induction of plaques at 0.2 ug/ml relative to control. The class given is functional.
Data set [13] concerns Escherichia coli. Description: Toxicity in lambda-bacteriophage infected Escherichia coli at 0.05 ug/ml. The class given is organism-based. The settings on record: in vivo.
The next data set concerns Micrococcus luteus. In words: Antibacterial activity against Sarcina lutea assessed as zone of inhibition by disk-plate assay. The class given is functional.
In data set [14] the test system is Staphylococcus aureus. In words: Antibacterial activity against Staphylococcus aureus 209P assessed as zone of inhibition by disk-plate assay. In kind it is functional.
The test system of data set [15] is Escherichia coli. Description: Toxicity in lambda-bacteriophage infected Escherichia coli at 0.0125 ug/ml. In kind it is organism-based. The settings on record: in vivo.
A short description of data set [16]: Induction of lambda-bacteriophage expression in Escherichia coli assessed as induction of plaques at 3.1 ug/ml relative to control. The class given is functional, Enterobacteria phage lambda.
Data set [17] can be described thus: as §2. The class given is functional, Enterobacteria phage lambda.
A short description of data set [18]: as §4. In kind it is functional, Enterobacteria phage lambda.
For data set [19], the system named is Escherichia coli. Description: Toxicity in lambda-bacteriophage infected Escherichia coli at 3.1 ug/ml. In kind it is organism-based. To be noted: in vivo.
The subject of data set [20] is P388. Description: Antitumor activity against mouse P388 cells allografted CDF mouse assessed as increase in maximum survival time at 12.8 mg/kg treated on days 1 and 5 following tumor implantation relative to saline treated control. The class given is functional, organism-based. Further details: dose 12.8 mg/kg. The essentials: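 CDF male mice inoculated intraperitoneally with 10⁶ P388 ascites leukemia cells. Compound given at 12.8 mg/kg on days 1 and 5 after tumor inoculum. Six mice per compound group and ten mice in the saline control group. Read-out is percent increase in maximum survival time over the saline controls.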

Data set [21] can be described thus: as §3. In kind it is functional, Enterobacteria phage lambda.
Data set [22] has as its system P388. Description: Antitumor activity against mouse P388 cells allografted CDF mouse assessed as increase in maximum survival time at 6.4 mg/kg treated on days 1 and 5 following tumor implantation relative to saline treated control. In kind it is functional. The essentials:
as §1

Consider `COC1=C(C)C(=O)C2=C(C1=O)[C@@H](COC(N)=O)[C@@]1(OC)[C@H]3N[C@H]3CN21` [MITOMYCIN A], for which the Ratio in [1] worked out at 7.4; in [11] it was 31.1. In addition, the “diameter of the inhibition zone (DIZ)” value with Staphylococcus aureus [2] is reported as 24 mm; in the data set on Escherichia coli [3], 8 mm; in data set [4] it was 21 mm; with Enterococcus faecalis, 21 mm; with Escherichia coli [7], 13 mm; with Klebsiella pneumoniae, 16 mm. Moreover, the figures for the “diameter of the inhibition zone (DIZ)” value in the data set on Bacillus subtilis, in the data set with Micrococcus luteus and in the data set on Staphylococcus aureus [14] were above 22 mm, above 25 mm and 23 mm, respectively. Also, the survival at 3.2 mg/kg in the data set on P388 [5] was determined as 80%. Moreover, the outcome in [6], in data set [8] and in data set [12] was Active. Besides, the Activity result with Escherichia coli [9], with Escherichia coli [10], with Escherichia coli [13] and in the data set with Escherichia coli [15] was “Toxic” throughout.
Turning to `COC1=C(C)C(=O)c2c(c(COC(N)=O)c3n2C[C@@H](NC(C)=O)[C@H]3OC(C)=O)C1=O`, the “diameter of the inhibition zone (DIZ)” value was determined as 5 mm in the data set with Staphylococcus aureus [2]; 0 mm with Escherichia coli [3]; 0 mm in data set [4]; 0 mm with Enterococcus faecalis; 0 mm with Escherichia coli [7]; 0 mm in the data set with Klebsiella pneumoniae. The figures for the “diameter of the inhibition zone (DIZ)” value with Bacillus subtilis, with Micrococcus luteus and with Staphylococcus aureus [14] were 0 mm, 9 mm and 5 mm, respectively. In addition, the Ratio in [16] stood at 1.6; in [17], 1.1; in data set [18] it was 0.8.
Turning to `COC1=C(C)C(=O)c2c(c(COC(N)=O)c3n2C[C@@H](N)[C@H]3O)C1=O`, the “diameter of the inhibition zone (DIZ)” value with Staphylococcus aureus [2] is recorded as 11 mm; with Escherichia coli [3], 0 mm; in data set [4], 4 mm; with Enterococcus faecalis, 6 mm; in the data set on Escherichia coli [7], 2 mm; with Klebsiella pneumoniae, 0 mm. Further, the results for the “diameter of the inhibition zone (DIZ)” value in the data set with Bacillus subtilis, in the data set with Micrococcus luteus and with Staphylococcus aureus [14] were 8 mm, 9 mm and 9 mm, respectively. Besides, the Ratio in data set [16] was 16.7; in data set [17], 4.1; in data set [18], 1.4. For the same compound, the Activity result in the data set on Escherichia coli [19] and with Escherichia coli [9] was “Toxic” each time.
With `CNC(=O)OCc1c2c(n3c1[C@H](NC(C)=O)[C@H](OC(C)=O)C3)C(=O)C(C)=C(OC)C2=O` (relative stereo), the Ratio was 1.6 in data set [1]; 1.6 in data set [17]; 1.4 in [21]; 1.2 in [11]; 1.1 in data set [18]. Besides, the “diameter of the inhibition zone (DIZ)” value in the data set with Staphylococcus aureus [2] worked out at 15 mm; in the data set with Escherichia coli [3] it was 0 mm; in data set [4], 0 mm; in the data set on Enterococcus faecalis it was 13 mm; in the data set on Escherichia coli [7], 0 mm; in the data set on Klebsiella pneumoniae, 0 mm. The results for the “diameter of the inhibition zone (DIZ)” value in the data set on Bacillus subtilis, in the data set with Micrococcus luteus and in the data set on Staphylococcus aureus [14] were 14 mm, 13 mm and 13 mm, respectively. Also, in the data set on P388 [20], the result was inactive.
With `COC1=C(C)C(=O)c2c(c(COC(N)=O)c3n2CC[C@H]3O)C1=O`, the “diameter of the inhibition zone (DIZ)” value amounted to 17 mm with Staphylococcus aureus [2]; 0 mm with Escherichia coli [3]; 0 mm in data set [4]; 17 mm in the data set on Enterococcus faecalis; 0 mm in the data set with Escherichia coli [7]; 0 mm in the data set on Klebsiella pneumoniae. Moreover, the figures for the “diameter of the inhibition zone (DIZ)” value in the data set on Bacillus subtilis, in the data set with Micrococcus luteus and in the data set with Staphylococcus aureus [14] were 19 mm, 14 mm and 17 mm, respectively. The Ratio is listed as 6.9 in [16], 2.9 in [17] and 1.3 in data set [18].
Consider `COC1=C(C)C(=O)c2c(c(COC(N)=O)c3n2CC[C@H]3OC(C)=O)C1=O`, for which the “diameter of the inhibition zone (DIZ)” value stood at 17 mm with Staphylococcus aureus [2]; 0 mm with Escherichia coli [3]; 7 mm in [4]; 16 mm with Enterococcus faecalis; 1 mm with Escherichia coli [7]; 0 mm with Klebsiella pneumoniae. In addition, the “diameter of the inhibition zone (DIZ)” value is recorded as 23 mm in the data set with Bacillus subtilis, 14 mm with Micrococcus luteus and 15 mm in the data set on Staphylococcus aureus [14]. For the same compound, the Ratio is listed as 24.5 in data set [16], 13.2 in data set [17] and 4.3 in data set [18]. In addition, the survival at 6.4 mg/kg in the data set on P388 [22] stood at 65%.
